Consider 22 molecules from ChEMBL document CHEMBL1914421, “Aminomethyltetrazoles as potential inhibitors of the γ-aminobutyric acid transporters mGAT1-mGAT4: synthesis and biological evaluation” (Bioorg Med Chem, 2011).

Some results are limits rather than exact numbers.

The first test concerns the target T1, Sodium- and chloride-dependent GABA transporter 1 (Mus musculus, UniProt P31648). In words: Inhibition of mouse GAT1-mediated [3H]GABA uptake expressed in human HEK cells. The class given is cell-based, HEK293.
Settings: not given
The essentials: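 Specific [3H]GABA uptake measured at murine GAT1. Inhibition reported as pIC50 ± SEM from three independent experiments, each run in triplicate. Where stated, some values are the mean of two independent experiments, or one experiment in triplicate.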
As to `COc1ccccc1C1(O)CCN(CCCn2c3ccccc3c3ccccc32)CC1`, 10.2 µM corresponded to half-maximal inhibition (IC50).

Tested on in the next test: not listed separately
The test can be described thus: Inhibition of mouse GAT4-mediated [3H]GABA uptake expressed in human HEK cells. The class given is cell-based. The note with it: HEK293. The essentials:
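Specific [3H]GABA uptake was measured at the murine transporter subtype, and results are given as pIC50 ± SEM from three independent experiments, each run in triplicate.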
On to `C(CNCc1nnnn1Cc1ccccc1)=C(c1ccccc1)c1ccccc1`, for which inhibition was half-maximal at 41.7 µM (IC50).
`CC(C)(C)CC(C)(C)n1nnnc1CNCCC(c1ccccc1)c1ccccc1` gave an IC50 of 29.5 µM.
`CC(C)(C)CC(C)(C)n1nnnc1CNCCC=C(c1ccccc1)c1ccccc1` gave an IC50 of 18.2 µM.
Same read-out and setting: the figure for `CCCCNCc1nnnn1C(C)(C)CC(C)(C)C` is 49 µM; for `c1ccc(C(CNCc2nnnn2C2CCCCC2)c2ccccc2)cc1` it is 44.7 µM.
Same read-out and setting: the figure for `CC(C)(C)CC(C)(C)n1nnnc1CNCC=C(c1ccccc1)c1ccccc1` is 26.3 µM; for `c1ccc(Cn2nnnc2CNCCC(c2ccccc2)c2ccccc2)cc1` it is 63.1 µM.
Molecule `CC(C)(C)CC(C)(C)n1nnnc1CNCC(c1ccccc1)c1ccccc1` had an IC50 of 67.6 µM.
In the case of `C(CNCc1nnnn1C1CCCCC1)=C(c1ccccc1)c1ccccc1`, the IC50 was 51.3 µM.
The molecule `c1ccc(C(NCc2nnnn2C2CCCCC2)c2ccccc2)cc1` showed an IC50 of 28.8 µM.
Turning to `COc1ccccc1C1(O)CCN(CCCn2c3ccccc3c3ccccc32)CC1`, the IC50 was 16.6 µM.

For another test, the species on record is Mus musculus. In words: Selectivity ratio of IC50 for mouse GAT3 to IC50 for mouse GAT1.
Settings: not given
For the molecule `CC(C)(C)CC(C)(C)n1nnnc1CNCCC(c1ccccc1)c1ccccc1`, the Ratio IC50 stood at 12.

For the next test, the species on record is Mus musculus. In words: Selectivity ratio of IC50 for mouse GAT3 to IC50 for mouse GAT4.
Settings: not given
In the case of `CC(C)(C)CC(C)(C)n1nnnc1CNCCC(c1ccccc1)c1ccccc1`, the Ratio IC50 worked out at 4.

Tested on in a further test: not listed separately
In words: Inhibition of GAT mediated [3H]GABA uptake in rat brain synaptosomes. In kind it is subcellular.
Settings: not given
In turn, `NCCc1nnn[nH]1` yielded an IC50 of under 100 µM.
`C1CNCC(c2nnn[nH]2)C1` (configuration not stated) gave an IC50 of under 100 µM.
In turn, `C1CC(c2nnn[nH]2)CCN1` had an IC50 of under 100 µM.
With `C1=C(c2nnn[nH]2)CCNC1`, the IC50 is under 100 µM.
In turn, `NCCCc1nnn[nH]1` yielded an IC50 of under 100 µM.

Another test concerns the target T1, Sodium- and chloride-dependent GABA transporter 1. In words: Inhibition of mouse GAT1-mediated [3H]GABA uptake expressed in BHK cells. In kind it is cell-based.
Settings: not given
`COc1ccccc1C1(O)CCN(CCCn2c3ccccc3c3ccccc32)CC1` showed an IC50 of 19.1 µM.

A further test deals with T2, GABA transporter 4 (Mus musculus, UniProt P31650).
T2 sequence (P31650 whole entry): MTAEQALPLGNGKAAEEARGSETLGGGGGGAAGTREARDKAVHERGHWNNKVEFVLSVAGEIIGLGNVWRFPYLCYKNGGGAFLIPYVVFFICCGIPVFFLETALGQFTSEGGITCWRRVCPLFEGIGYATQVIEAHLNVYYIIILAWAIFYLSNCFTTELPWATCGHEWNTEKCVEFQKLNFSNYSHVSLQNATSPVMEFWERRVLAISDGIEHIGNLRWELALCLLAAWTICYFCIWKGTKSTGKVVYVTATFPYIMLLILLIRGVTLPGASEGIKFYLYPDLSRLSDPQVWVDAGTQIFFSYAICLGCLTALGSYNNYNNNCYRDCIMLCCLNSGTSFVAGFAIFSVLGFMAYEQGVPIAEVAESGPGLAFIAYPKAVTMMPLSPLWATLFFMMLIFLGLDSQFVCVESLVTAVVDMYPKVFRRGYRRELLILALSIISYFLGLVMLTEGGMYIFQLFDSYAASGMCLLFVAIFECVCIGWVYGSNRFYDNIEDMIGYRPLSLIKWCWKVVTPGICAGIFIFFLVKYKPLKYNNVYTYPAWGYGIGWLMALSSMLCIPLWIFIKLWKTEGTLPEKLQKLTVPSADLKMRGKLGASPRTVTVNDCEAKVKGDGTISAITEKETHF
The test can be described thus: Inhibition of mouse GAT4-mediated [3H]GABA uptake expressed in BHK cells. The class given is cell-based.
Settings: not given
The molecule `COc1ccccc1C1(O)CCN(CCCn2c3ccccc3c3ccccc32)CC1` had an IC50 of 15.1 µM.

For a further test, the target named is Sodium- and chloride-dependent GABA transporter 1 (Mus musculus) (UniProt P31648). In words: Residual mouse GAT1-mediated [3H]GABA uptake expressed in human HEK cells at 1 mM. The settings on record: HEK293.
Regarding `C1CN(Cc2nnn[nH]2)CCO1`, the residual activity was determined as 90.6%.
On the same count and under the same terms, for `C1CN(Cc2nnn[nH]2)CCN1` the value was 90%.
As to `NCCNCc1nnn[nH]1`, the residual activity was 81.7%.
For the molecule `CC(C)(C)CC(C)(C)n1nnnc1CNCCN`, the residual activity was 133%.
On the same count and under the same terms, for `NCc1nnn[nH]1` the value was 85.1%; for `NCC(=O)O`, 83.1%.

The test system of a further test is betaine/GABA transporter BGT-1 (Slc6a12, Mus musculus). In words: Residual mouse GAT2-mediated [3H]GABA uptake expressed in human HEK cells at 1 mM. The note with it: HEK293.
Regarding `C1CN(Cc2nnn[nH]2)CCO1`, the residual activity amounted to 88%.
Regarding `C1CN(Cc2nnn[nH]2)CCN1`, the residual activity came to 75.4%.
The same measure, in the same setting: for `NCCNCc1nnn[nH]1` the value was 80%.
Take `CC(C)(C)CC(C)(C)n1nnnc1CNCCN`: the residual activity was found to be 142%.
Take `NCc1nnn[nH]1`: the residual activity turned out to be 59.4%.

A further test has as its system GABA transporter Slc6a13 (Mus musculus). In words: Residual mouse GAT3-mediated [3H]GABA uptake expressed in human HEK cells at 1 mM. The note with it: HEK293.
With `C1CN(Cc2nnn[nH]2)CCO1`, the residual activity was found to be 87.8%.
For `C1CN(Cc2nnn[nH]2)CCN1`, the residual activity was found to be 102%.
Consider `NCCNCc1nnn[nH]1`, for which the residual activity was determined as 86.3%.
Same read-out and setting: the figure for `CC(C)(C)CC(C)(C)n1nnnc1CNCCN` is 71.1%; for `NCc1nnn[nH]1` it is 66.5%.

A further test addresses T3, GABA transporter 4 (Mus musculus) (UniProt P31650).
T3 sequence (whole entry): T2 sequence (P31650 whole entry)
In words: Residual mouse GAT4-mediated [3H]GABA uptake expressed in human HEK cells at 1 mM. The settings on record: HEK293.
With `C1CN(Cc2nnn[nH]2)CCO1`, the residual activity amounted to 90.8%.
With `C1CN(Cc2nnn[nH]2)CCN1`, the residual activity was 101%.
For `NCCNCc1nnn[nH]1`, the residual activity was found to be 60.7%.
On the same count and under the same terms, the figure for `CC(C)(C)CC(C)(C)n1nnnc1CNCCN` is 92.5%; for `NCc1nnn[nH]1` it is 78.9%; for `NCC(=O)O` it is 69.7%.

A further test deals with Sodium- and chloride-dependent GABA transporter 1 (Mus musculus) (UniProt P31648). In words: Residual mouse GAT1-mediated [3H]GABA uptake expressed in human HEK cells at 100 uM. The settings on record: HEK293.
On to `C(CNCc1nnnn1Cc1ccccc1)=C(c1ccccc1)c1ccccc1`, for which the residual activity was determined as 57.3%.
For the molecule `CC(C)(C)CC(C)(C)n1nnnc1CNCCC(c1ccccc1)c1ccccc1`, the residual activity came out at 70.7%.
For `CC(C)(C)CC(C)(C)n1nnnc1CNCCC=C(c1ccccc1)c1ccccc1`, the residual activity worked out at 75.4%.
Consider `CCCCNCc1nnnn1C(C)(C)CC(C)(C)C`, for which the residual activity came out at 83.3%.
Turning to `c1ccc(C(CNCc2nnnn2C2CCCCC2)c2ccccc2)cc1`, the residual activity worked out at 59.1%.
For the molecule `CC(C)(C)CC(C)(C)n1nnnc1CNCC=C(c1ccccc1)c1ccccc1`, the residual activity worked out at 65.7%.
For the molecule `c1ccc(Cn2nnnc2CNCCC(c2ccccc2)c2ccccc2)cc1`, the residual activity was determined as 73.9%.
The same measure, in the same setting: the figure for `CC(C)(C)CC(C)(C)n1nnnc1CNCC(c1ccccc1)c1ccccc1` is 83.3%.
In the case of `C(CNCc1nnnn1C1CCCCC1)=C(c1ccccc1)c1ccccc1`, the residual activity turned out to be 62.9%.
Take `c1ccc(C(NCc2nnnn2C2CCCCC2)c2ccccc2)cc1`: the residual activity was found to be 54.8%.

For another test, the system named is betaine/GABA transporter BGT-1 (Slc6a12, Mus musculus). The test can be described thus: Residual mouse GAT2-mediated [3H]GABA uptake expressed in human HEK cells at 100 uM. The note with it: HEK293.
For the molecule `CC(C)(C)CC(C)(C)n1nnnc1CNCCC(c1ccccc1)c1ccccc1`, the residual activity turned out to be 77.1%.
On the same count and under the same terms, the figure for `CC(C)(C)CC(C)(C)n1nnnc1CNCCC=C(c1ccccc1)c1ccccc1` is 54.9%; for `CCCCNCc1nnnn1C(C)(C)CC(C)(C)C` it is 60.3%.
Take `c1ccc(C(CNCc2nnnn2C2CCCCC2)c2ccccc2)cc1`: the residual activity came to 75.9%.
With `c1ccc(Cn2nnnc2CNCCC(c2ccccc2)c2ccccc2)cc1`, the residual activity is 61.6%.
`CC(C)(C)CC(C)(C)n1nnnc1CNCC(c1ccccc1)c1ccccc1`: the residual activity worked out at 63.5%.

The next test deals with GABA transporter Slc6a13 (Mus musculus). In words: Residual mouse GAT3-mediated [3H]GABA uptake expressed in human HEK cells at 100 uM. The settings on record: HEK293.
In the case of `CCCCNCc1nnnn1C(C)(C)CC(C)(C)C`, the residual activity was 49%.
For the molecule `c1ccc(Cn2nnnc2CNCCC(c2ccccc2)c2ccccc2)cc1`, the residual activity turned out to be 51.7%.
Same read-out and setting: for `CC(C)(C)CC(C)(C)n1nnnc1CNCC(c1ccccc1)c1ccccc1` the value was 53.8%.
